Results taken from ChEMBL document CHEMBL5131507, “Identification of histone deacetylase 10 (HDAC10) inhibitors that modulate autophagy in transformed cells” (Eur J Med Chem, 2022).
Active and inactive are the calls of the source. The calls are words filed in the database; no cut-off is given here.

What was measured:
HEK293 = assay: Cytotoxicity against human HEK293 cells assessed as cell viability at 50 uM measured after 24 hrs by Alamar Blue assay; format: toxicity, cell-based; conditions: hek293, 24 h
[1] = target: T1, Polyamine deacetylase HDAC10 (Danio rerio, UniProt F1QCV2); assay: Inhibition of zebra fish HDAC10 using Ac-spermidine-AMC as substrate incubated for 25 mins and measured by fluorescence assay
T1 sequence (F1QCV2 whole entry): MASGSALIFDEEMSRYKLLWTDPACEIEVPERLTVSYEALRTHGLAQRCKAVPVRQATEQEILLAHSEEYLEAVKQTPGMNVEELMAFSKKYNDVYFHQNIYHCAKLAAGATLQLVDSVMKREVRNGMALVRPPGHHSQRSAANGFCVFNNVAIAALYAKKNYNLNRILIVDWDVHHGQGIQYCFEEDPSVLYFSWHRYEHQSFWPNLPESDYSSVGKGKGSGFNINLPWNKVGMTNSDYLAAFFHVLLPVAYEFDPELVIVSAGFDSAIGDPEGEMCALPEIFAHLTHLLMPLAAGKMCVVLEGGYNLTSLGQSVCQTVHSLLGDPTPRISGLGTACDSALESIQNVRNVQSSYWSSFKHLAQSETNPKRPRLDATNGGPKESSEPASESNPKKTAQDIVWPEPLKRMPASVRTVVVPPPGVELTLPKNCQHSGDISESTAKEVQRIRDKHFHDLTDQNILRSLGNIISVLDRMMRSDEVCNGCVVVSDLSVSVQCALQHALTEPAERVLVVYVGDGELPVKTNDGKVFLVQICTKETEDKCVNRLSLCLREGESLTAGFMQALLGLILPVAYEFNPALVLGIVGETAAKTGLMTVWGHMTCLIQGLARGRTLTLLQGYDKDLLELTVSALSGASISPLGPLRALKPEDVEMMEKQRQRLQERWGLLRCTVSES
Summary of the method: (§1)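 Ac-spermidine-AMC at 10.5 μM final in pH 7.9 phosphate buffer (NaCl, EDTA, glycerol, Mesna, Tween 20); inhibitors in DMSO. 25 min at 25 °C, stopped with NDA in borate pH 9.5. Read at Ex 330/Em 390 nm; IC50 by nonlinear regression.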

Histone deacetylase 1 [2] = target: T2, Histone deacetylase 1 (Homo sapiens, UniProt Q13547); assay: Inhibition of recombinant human HDAC1 using ZMAL (Z-(Ac)Lys-AMC as substrate incubated for 20 mins at 1 uM and measured by homogenous fluorescence assay relative to control
[3] = target: T3, Protein deacetylase HDAC6 (Homo sapiens) (UniProt Q9UBN7); assay: Inhibition of recombinant human HDAC6 using ZMAL (Z-(Ac)Lys-AMC as substrate incubated for 20 mins at 10 uM and measured by homogenous fluorescence assay relative to control
T3 sequence (whole entry): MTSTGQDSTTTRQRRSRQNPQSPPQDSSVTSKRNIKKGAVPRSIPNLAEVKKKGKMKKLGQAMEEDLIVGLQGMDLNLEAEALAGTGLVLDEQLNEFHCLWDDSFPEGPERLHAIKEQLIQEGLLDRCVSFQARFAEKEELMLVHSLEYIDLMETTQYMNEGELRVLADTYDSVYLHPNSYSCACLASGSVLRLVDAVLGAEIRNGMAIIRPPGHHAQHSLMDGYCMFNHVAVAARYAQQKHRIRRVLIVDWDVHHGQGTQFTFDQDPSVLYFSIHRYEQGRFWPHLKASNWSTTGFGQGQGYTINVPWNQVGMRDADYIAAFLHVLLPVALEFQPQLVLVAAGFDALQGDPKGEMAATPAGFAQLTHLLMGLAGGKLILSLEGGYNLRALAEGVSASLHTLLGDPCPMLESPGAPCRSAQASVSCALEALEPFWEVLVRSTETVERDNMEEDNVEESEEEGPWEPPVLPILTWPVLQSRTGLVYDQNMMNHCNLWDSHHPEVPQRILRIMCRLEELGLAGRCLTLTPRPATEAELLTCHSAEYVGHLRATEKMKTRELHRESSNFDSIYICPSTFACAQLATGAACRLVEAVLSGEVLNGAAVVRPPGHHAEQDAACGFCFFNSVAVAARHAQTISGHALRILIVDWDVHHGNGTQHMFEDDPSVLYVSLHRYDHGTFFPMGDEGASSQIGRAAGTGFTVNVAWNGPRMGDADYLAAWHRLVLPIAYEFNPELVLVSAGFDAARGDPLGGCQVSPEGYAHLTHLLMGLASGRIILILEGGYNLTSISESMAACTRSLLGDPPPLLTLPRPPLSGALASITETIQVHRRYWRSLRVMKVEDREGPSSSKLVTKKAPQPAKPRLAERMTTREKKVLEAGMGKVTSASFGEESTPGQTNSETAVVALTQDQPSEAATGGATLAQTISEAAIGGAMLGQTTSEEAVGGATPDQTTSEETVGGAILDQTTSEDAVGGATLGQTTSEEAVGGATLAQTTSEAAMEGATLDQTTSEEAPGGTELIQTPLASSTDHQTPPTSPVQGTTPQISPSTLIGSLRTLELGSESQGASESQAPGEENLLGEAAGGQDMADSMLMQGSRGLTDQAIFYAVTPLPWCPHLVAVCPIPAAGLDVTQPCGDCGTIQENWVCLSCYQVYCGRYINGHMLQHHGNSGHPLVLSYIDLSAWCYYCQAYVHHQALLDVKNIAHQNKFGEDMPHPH

Histone deacetylase 1 [4] = target: T2, Histone deacetylase 1; assay: Inhibition of recombinant human HDAC1 using ZMAL (Z-(Ac)Lys-AMC as substrate incubated for 20 mins at 10 uM and measured by homogenous fluorescence assay relative to control
[5] = target: T3, Protein deacetylase HDAC6 (Homo sapiens); assay: Inhibition of recombinant human HDAC6 using ZMAL (Z-(Ac)Lys-AMC as substrate incubated for 20 mins at 1 uM and measured by homogenous fluorescence assay relative to control
[6] = target: T4, Protein deacetylase HDAC6 (Homo sapiens, UniProt Q9UBN7); assay: Inhibition of recombinant human HDAC6 using ZMAL (Z-(Ac)Lys-AMC as substrate incubated for 20 mins and measured by homogenous fluorescence assay
T4 sequence (Q9UBN7 whole entry): T3 sequence (whole entry)

Histone deacetylase 1 [7] = target: T2, Histone deacetylase 1; assay: Inhibition of recombinant human HDAC1 using ZMAL (Z-(Ac)Lys-AMC as substrate incubated for 20 mins and measured by homogenous fluorescence assay
[8] = target: T3, Protein deacetylase HDAC6 (Homo sapiens); assay: Inhibition of HDAC6 in human MV4-11 cells assessed as fold-induction of tubulin acetylation at 15 uM measured by immunoblotting method; format: cell-based
Summary of the method: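 MV4–11 cells treated 24 h with 2–15 μM test compounds or 0.5 μM marbostat-100 as HDAC6 reference, with solvent control. Whole-cell lysates immunoblotted for acetylated tubulin-α, β-actin as loading control. Blots quantified and expressed as fold change over untreated cells; n = 2.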

MV4-11 [9] = assay: Induction of autophagy in human MV4-11 cells assessed as slight increase in HDAC10 at 2 to 15 uM measured by immunoblotting method; format: functional, cell-based; conditions: dose 2-15 µM
[10] = target: T5, Polyamine deacetylase HDAC10 (Danio rerio) (UniProt F1QCV2); assay: Inhibition of zebra fish HDAC10 using Ac-spermidine-AMC as substrate incubated for 25 mins at 10 uM and measured by fluorescence assay relative to control; summary of the method: as §1
T5 sequence (whole entry): T1 sequence (F1QCV2 whole entry)

Histone deacetylase 8 = target: T6, Histone deacetylase 8 (Homo sapiens, UniProt Q9BY41); assay: Inhibition of recombinant human HDAC8 using H2N-Arg- His-Lys(Ac)-Lys(Ac)-AMC as substrate incubated for 90 mins and measured after 20 mins by fluorescence assay
T6 sequence (Q9BY41 whole entry): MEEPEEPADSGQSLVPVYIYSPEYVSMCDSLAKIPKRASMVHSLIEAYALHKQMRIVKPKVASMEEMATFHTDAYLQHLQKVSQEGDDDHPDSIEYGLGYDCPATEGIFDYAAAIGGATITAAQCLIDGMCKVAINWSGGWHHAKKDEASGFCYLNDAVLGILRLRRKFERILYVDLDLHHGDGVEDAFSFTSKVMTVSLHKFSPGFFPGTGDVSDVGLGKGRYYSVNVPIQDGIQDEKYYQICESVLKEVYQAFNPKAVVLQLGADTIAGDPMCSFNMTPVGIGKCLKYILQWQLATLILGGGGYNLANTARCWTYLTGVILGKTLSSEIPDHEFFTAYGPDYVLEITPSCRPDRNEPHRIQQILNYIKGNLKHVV
Summary of the method: (§2)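 Recombinant hHDAC8 run per a commercial fluorometric HDAC8 kit protocol. Substrate H2N-Arg-His-Lys(Ac)-Lys(Ac)-AMC at 50 μM with enzyme and rising inhibitor concentrations, 90 min at 37 °C. Stop solution with inhibitor plus trypsin added, developed 20 min at 37 °C. Read at Ex 355/Em 460 nm.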

[11] = target: T7, Histone deacetylase 8 (Homo sapiens) (UniProt Q9BY41); assay: Inhibition of recombinant human HDAC8 using H2N-Arg- His-Lys(Ac)-Lys(Ac)-AMC as substrate incubated for 90 mins at 1 uM and measured after 20 mins by fluorescence assay relative to control; summary of the method: as §2
T7 sequence (whole entry): T6 sequence (Q9BY41 whole entry)

[12] = target: T7, Histone deacetylase 8 (Homo sapiens); assay: Inhibition of recombinant human HDAC8 using H2N-Arg- His-Lys(Ac)-Lys(Ac)-AMC as substrate incubated for 90 mins at 10 uM and measured after 20 mins by fluorescence assay relative to control; summary of the method: as §2
MV4-11 [13] = assay: Induction of autophagy in human MV4-11 cells assessed as increase in autophagic vesicles at 2 to 15 uM measured by cyto-ID green staining based flow cytometry assay; format: functional, cell-based; conditions: dose 2-15 µM
Summary of the method: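 MV4-11 cells exposed 2–15 μM for 24 h at 37 °C, 5% CO2, with 10 μM chloroquine added to all samples; solvent-treated control. Harvested, PBS-washed, stained with Cyto-ID Green (1:1000 in phenol-red-free RPMI with 5% FCS, 30 min, 37 °C), washed twice, read by flow cytometry. n = 3; two-way ANOVA.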

SK-N-BE(2)-C = assay: Induction of autophagy in human SK-N-BE(2)-C cells assessed as increase in lysosomal compartment measured by pH-dependent LysoTracker DND-99 fluorescence assay; format: functional, cell-based
Summary of the method: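 SK-N-BE(2)-C neuroblastoma cells seeded at 1.5 × 10^5 per well, treated 24 h, then stained 1 h with 50 nM LysoTracker Red DND-99 in medium under standard culture conditions. Washed in ice-cold phenol-red-free RPMI, trypsinized 3 min at 37 °C, pelleted, resuspended in ice-cold phenol-red-free RPMI before measurement.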

[14] = target: T5, Polyamine deacetylase HDAC10 (Danio rerio); assay: Inhibition of zebra fish HDAC10 using Ac-spermidine-AMC as substrate incubated for 25 mins at 1 uM and measured by fluorescence assay relative to control; summary of the method: as §1

T2 sequence (Q13547 whole entry): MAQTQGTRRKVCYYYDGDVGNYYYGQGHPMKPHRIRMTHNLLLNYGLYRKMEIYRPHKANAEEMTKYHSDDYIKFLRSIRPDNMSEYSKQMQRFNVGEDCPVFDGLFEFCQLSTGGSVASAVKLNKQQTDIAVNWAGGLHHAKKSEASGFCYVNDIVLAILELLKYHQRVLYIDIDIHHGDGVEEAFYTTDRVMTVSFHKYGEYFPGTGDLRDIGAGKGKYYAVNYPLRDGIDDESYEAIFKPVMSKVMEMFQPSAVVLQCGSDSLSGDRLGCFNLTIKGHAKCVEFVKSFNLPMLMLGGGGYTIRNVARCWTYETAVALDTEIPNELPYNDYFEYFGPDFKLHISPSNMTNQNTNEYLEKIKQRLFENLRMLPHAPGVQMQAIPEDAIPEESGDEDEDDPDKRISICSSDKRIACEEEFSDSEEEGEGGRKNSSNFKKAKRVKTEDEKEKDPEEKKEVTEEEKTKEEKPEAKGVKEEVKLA

Row | SMILES | IC50 [1] [nM] | inhibition (Histone deacetylase 1 [2]) [%] | inhibition (Histone deacetylase 1 [4]) [%] | IC50 [6] [nM] | IC50 (Histone deacetylase 8) [nM] | Activity (HEK293) [%] | other results
1 | O=C(/C=C/C1CCN(Cc2cccc(Cl)c2)CC1)NO | 60 | 24 | 67 | – | – | 88.6 | inhibition [3]: 83%; inhibition [5]: 40%
2 | Cc1ccc(CN2CCC(/C=C/C(=O)NO)CC2)cc1 | – | – | – | – | – | 104.9 | inhibition [10]: 23%
3 | O=C(/C=C/C1CCN(Cc2ccc(Cl)cc2)CC1)NO | 33 | – | – | 430 | 950 | 84.6 | IC50 (Histone deacetylase 1 [7]): 9000 nM
4 | O=C(/C=C/C1CCN(CCc2c[nH]c3ccccc23)CC1)NO | 29 | 7 | 54 | 4800 | – | 77.3 | Activity (MV4-11 [13]): Active; Activity (SK-N-BE(2)-C): Active
5 | O=C(/C=C/C1CCN(Cc2csc3ccccc23)CC1)NO | 62 | 29 | 66 | 1400 | 1300 | 88.2 | –
6 | Cn1cc(CN2CCC(/C=C/C(=O)NO)CC2)c2ccccc21 | 58 | 12 | 67 | 2420 | 920 | 68.2 | fold change (FC) [8]: 36; Activity (MV4-11 [9]): Active
7 | CN1CCc2c(c3ccccc3n2Cc2ccc(C(=O)NO)cc2)C1 [TUBASTATIN A] | 220 | – | – | – | – | – | –
8 | O=C(/C=C/C1CCN(Cc2ccccc2)CC1)NO | 530 | 12 | 62 | – | – | 100.9 | inhibition [3]: 89%; inhibition [5]: 34%
9 | O=C(NO)c1ccc(CN2CCCCC2)cc1 | – | – | – | – | – | 92.6 | inhibition [11]: 5%; inhibition [14]: 4%

Continued, in another order:

Row | IC50 [1] [nM] | inhibition (Histone deacetylase 1 [2]) [%] | inhibition (Histone deacetylase 1 [4]) [%] | IC50 [6] [nM] | IC50 (Histone deacetylase 8) [nM] | SMILES | Activity (HEK293) [%] | other results
10 | 20 | – | – | 3700 | – | O=C(/C=C/C1CCN(Cc2cccc3ccccc23)CC1)NO | 51.6 | IC50 (Histone deacetylase 1 [7]): 3000 nM; fold change (FC) [8]: 36; Activity (MV4-11 [9]): Active
11 | – | 22 | 56 | – | – | O=C(/C=C/C1CCN(Cc2ccc(-c3ccccc3)cc2)CC1)NO | 55 | inhibition [11]: 54%; inhibition [3]: 72%; inhibition [10]: 46%; inhibition [12]: 91%; inhibition [5]: 29%
12 | 11 | – | – | 4400 | – | O=C(/C=C/C1CCN(CCc2ccccc2)CC1)NO | 54.4 | IC50 (Histone deacetylase 1 [7]): 16000 nM
13 | 24 | 16 | 50 | 177 | 1900 | O=C(NO)c1ccc(CNCc2ccsc2)cc1 | 81.5 | –
14 | 37 | 19 | 49 | 210 | 3500 | O=C(NO)c1ccc(CNCc2ccccc2)cc1 | 77.1 | –
15 | 106 | 15 | 68 | 158 | 3200 | O=C(NO)c1ccc(CNCc2cccs2)cc1 | 71.6 | –
16 | 43 | 6 | 54 | 280 | – | CN1CCN(Cc2ccc(C(=O)NO)cc2)CC1 | 86.4 | –
